Measurements taken from ChEMBL document CHEMBL4616704, “Discovery of an Atropisomeric PI3Kβ Selective Inhibitor through Optimization of the Hinge Binding Motif” (ACS Med Chem Lett, 2020).

Columns and labels:
[1] = Clearance in cynomolgus monkey at 1 mg/kg administered as iv infusion for 30 mins and measured after 24 hrs by ESI-LC/MS/MS analysis; assay type: ADME, organism-based, Macaca fascicularis; conditions: in vivo
[2] = molecular target: Voltage-gated inwardly rectifying potassium channel KCNH2 (Homo sapiens, UniProt Q12809); test: Inhibition of human ERG
In short: (§1)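 Binding-assay format used to measure inhibition of major human CYP450 enzymes and hERG.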

[3] = Clearance in Beagle dog at 1 mg/kg administered as iv infusion for 30 mins and measured after 24 hrs by ESI-LC/MS/MS analysis; assay type: ADME, organism-based, Canis lupus familiaris; conditions: in vivo
[4] = Terminal half life in rhesus monkey at 1 mg/kg administered as iv infusion for 30 mins and measured after 24 hrs by ESI-LC/MS/MS analysis; assay type: ADME, organism-based, Macaca mulatta; conditions: in vivo, read-out: beta t1/2 (converted)
[5] = molecular target: T1, Phosphatidylinositol 4,5-bisphosphate 3-kinase catalytic subunit beta isoform (Homo sapiens, UniProt P42338); test: Inhibition of PI3Kbeta in PTEN-deficient human LNCaP C4-2 cells assessed as reduction in AKT phosphorylation at Ser473 residue after 2 hrs by mesoscale assay; assay type: cell-based
In short: (§2)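 Cellular readout: pAKT1 Ser473 normalized to total AKT1, expressed as units pAKT1 Ser473 per nanogram total AKT1; cells treated under serum-free conditions.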

[6] = MRT in cynomolgus monkey at 1 mg/kg administered as iv infusion for 30 mins and measured after 24 hrs by ESI-LC/MS/MS analysis; assay type: ADME, organism-based, Macaca fascicularis; conditions: in vivo
[7] = Terminal half life in Sprague-Dawley rat at 1 mg/kg administered as iv infusion for 30 mins and measured after 24 hrs by ESI-LC/MS/MS analysis; assay type: ADME, organism-based; conditions: in vivo, read-out: beta t1/2 (converted)
[8] = molecular target: Phosphatidylinositol 4,5-bisphosphate 3-kinase catalytic subunit gamma isoform (Homo sapiens, UniProt P48736); test: Inhibition of human full length p110gamma using PIP2 as substrate after 30 mins in presence of ATP at 2xKm concentration by TR-FRET assay
[9] = Ocular toxicity in Beagle dog assessed as irreversible damage by measuring decrease in electroretinography response at 10 to 100 mg/kg/day administered for 7 days measured on day 6 by ERG and OCT analysis; assay type: organism-based, Canis lupus familiaris; conditions: in vivo, 168 h
[10] = Genotoxicity in Salmonella typhimurium by Ames test; assay type: toxicity; conditions: salmonella enterica subsp. enterica serovar typhimurium
[11] = Clearance in human hepatocytes at 1 uM measured up to 250 mins by UHPLC-HRMS analysis; assay type: ADME, cell-based, Hepatocyte
[12] = Oral bioavailability in Beagle dog at 5 mg/kg dosed via gavage after 24 hrs by ESI-LC/MS/MS analysis; assay type: ADME, organism-based, Canis lupus familiaris; conditions: in vivo
[13] = Ocular toxicity in Beagle dog assessed as irreversible damage by measuring ocular discharge at 10 to 40 mg/kg/day administered for 7 days and measured from day 4 to day 7; assay type: organism-based, Canis lupus familiaris; conditions: in vivo, 168 h
CYP450 = CYP450 (Homo sapiens, UniProt P04798+P05177+P05181+P08684+P10632+P10635+P11509+P11712+P13584+P20813+P20815+P20853+P24462+P24903+P33260+P33261+P51589+P78329+P98187+Q02928+Q08477+Q16678+Q16696+Q5TCH4+Q6VVX0+Q7Z449+Q8TAV3+Q96SQ9+Q9HB55); test: Inhibition of human CYP450; assay type: ADME, protein assay; in short: as §1
[14] = molecular target: T1, Phosphatidylinositol 4,5-bisphosphate 3-kinase catalytic subunit beta isoform; test: Inhibition of PI3Kbeta in PTEN-deficient human LNCAP cells assessed as reduction in AKT phosphorylation at Ser473 residue after 2 hrs by mesoscale assay; assay type: cell-based; in short: as §2
[15] = Ocular toxicity in Beagle dog assessed as irreversible damage by measuring decrease response in visual stimuli at 10 to 40 mg/kg/day administered for 7 days and measured from day 4 to day 7; assay type: organism-based, Canis lupus familiaris; conditions: in vivo, 168 h
[16] = Protein binding in cynomolgus monkey plasma at 1 mg/kg administered as iv infusion for 30 mins and measured after 24 hrs by ESI-LC/MS/MS analysis; assay type: ADME, organism-based, Macaca fascicularis; conditions: read-out: PPB (converted)
[17] = Clearance in rhesus monkey at 1 mg/kg administered as iv infusion for 30 mins and measured after 24 hrs by ESI-LC/MS/MS analysis; assay type: ADME, organism-based, Macaca mulatta; conditions: in vivo
[18] = Apparent permeability across basolateral to apical side in human Caco2 cells at 10 uM after 1 to 2 hrs by LC/MS/MS analysis; assay type: ADME, cell-based; conditions: Caco-2
[19] = molecular target: T1, Phosphatidylinositol 4,5-bisphosphate 3-kinase catalytic subunit beta isoform; test: Inhibition of PI3Kbeta in PTEN-deficient human PC3 cells assessed as reduction in AKT phosphorylation at Ser473 residue after 2 hrs by mesoscale assay; assay type: cell-based, PC-3; in short: as §2
[20] = Volume of distribution at steady state in Sprague-Dawley rat at 1 mg/kg administered as iv infusion for 30 mins and measured after 24 hrs by ESI-LC/MS/MS analysis; assay type: ADME, organism-based; conditions: in vivo, read-out: Vdss
[21] = Oral bioavailability in cynomolgus monkey at 5 mg/kg dosed via gavage after 24 hrs by ESI-LC/MS/MS analysis; assay type: ADME, organism-based, Macaca fascicularis; conditions: in vivo
[22] = Ocular toxicity in Beagle dog assessed as irreversible damage by measuring retinal detachment at 10 to 100 mg/kg/day administered for 7 days by microscopic analysis; assay type: organism-based, Canis lupus familiaris; conditions: in vivo, 168 h
[23] = Terminal half life in Beagle dog at 1 mg/kg administered as iv infusion for 30 mins and measured after 24 hrs by ESI-LC/MS/MS analysis; assay type: ADME, organism-based, Canis lupus familiaris; conditions: in vivo, read-out: beta t1/2 (converted)
[24] = molecular target: T1, Phosphatidylinositol 4,5-bisphosphate 3-kinase catalytic subunit beta isoform; test: Inhibition of PI3Kbeta in PTEN-deficient human MDA-MB-415 cells assessed as reduction in AKT phosphorylation at Ser473 residue after 2 hrs by mesoscale assay; assay type: cell-based; in short: as §2
[25] = Ocular toxicity in Beagle dog assessed as irreversible damage by measuring retinal degeneration at 10 to 100 mg/kg/day administered for 7 days by microscopic analysis; assay type: organism-based, Canis lupus familiaris; conditions: in vivo, 168 h
[26] = MRT in Beagle dog at 1 mg/kg administered as iv infusion for 30 mins and measured after 24 hrs by ESI-LC/MS/MS analysis; assay type: ADME, organism-based, Canis lupus familiaris; conditions: in vivo
[27] = molecular target: T1, Phosphatidylinositol 4,5-bisphosphate 3-kinase catalytic subunit beta isoform; test: Inhibition of PI3Kbeta in PTEN-deficient human ZR-75-1 cells assessed as reduction in AKT phosphorylation at Ser473 residue after 2 hrs by mesoscale assay; assay type: cell-based; in short: as §2
[28] = Ocular toxicity in Beagle dog assessed as irreversible damage by measuring red conjuctiva at 10 to 40 mg/kg/day administered for 7 days and measured from day 4 to day 7; assay type: organism-based, Canis lupus familiaris; conditions: in vivo, 168 h
[29] = Protein binding in Beagle dog plasma at 1 mg/kg administered as iv infusion for 30 mins and measured after 24 hrs by ESI-LC/MS/MS analysis; assay type: ADME, organism-based, Canis lupus familiaris; conditions: read-out: PPB (converted)
[30] = Oral bioavailability in Sprague-Dawley rat at 5 mg/kg dosed via gavage after 24 hrs by ESI-LC/MS/MS analysis; assay type: ADME, organism-based; conditions: in vivo
[31] = Dissociation constant, acidic pKa of compound; assay type: physicochemical
[32] = Clearance in Sprague-Dawley rat at 1 mg/kg administered as iv infusion for 30 mins and measured after 24 hrs by ESI-LC/MS/MS analysis; assay type: ADME, organism-based; conditions: in vivo
[33] = Terminal half life in cynomolgus monkey at 1 mg/kg administered as iv infusion for 30 mins and measured after 24 hrs by ESI-LC/MS/MS analysis; assay type: ADME, organism-based, Macaca fascicularis; conditions: in vivo, read-out: beta t1/2 (converted)
Cytochrome P450 3A4 = Cytochrome P450 3A4 (Homo sapiens, UniProt P08684); test: Inhibition of human CYP3A4; assay type: ADME
[34] = Protein binding in Sprague-Dawley rat plasma at 1 mg/kg administered as iv infusion for 30 mins and measured after 24 hrs by ESI-LC/MS/MS analysis; assay type: ADME, organism-based; conditions: read-out: PPB (converted)

T1 sequence (P42338 whole entry, canonical isoform): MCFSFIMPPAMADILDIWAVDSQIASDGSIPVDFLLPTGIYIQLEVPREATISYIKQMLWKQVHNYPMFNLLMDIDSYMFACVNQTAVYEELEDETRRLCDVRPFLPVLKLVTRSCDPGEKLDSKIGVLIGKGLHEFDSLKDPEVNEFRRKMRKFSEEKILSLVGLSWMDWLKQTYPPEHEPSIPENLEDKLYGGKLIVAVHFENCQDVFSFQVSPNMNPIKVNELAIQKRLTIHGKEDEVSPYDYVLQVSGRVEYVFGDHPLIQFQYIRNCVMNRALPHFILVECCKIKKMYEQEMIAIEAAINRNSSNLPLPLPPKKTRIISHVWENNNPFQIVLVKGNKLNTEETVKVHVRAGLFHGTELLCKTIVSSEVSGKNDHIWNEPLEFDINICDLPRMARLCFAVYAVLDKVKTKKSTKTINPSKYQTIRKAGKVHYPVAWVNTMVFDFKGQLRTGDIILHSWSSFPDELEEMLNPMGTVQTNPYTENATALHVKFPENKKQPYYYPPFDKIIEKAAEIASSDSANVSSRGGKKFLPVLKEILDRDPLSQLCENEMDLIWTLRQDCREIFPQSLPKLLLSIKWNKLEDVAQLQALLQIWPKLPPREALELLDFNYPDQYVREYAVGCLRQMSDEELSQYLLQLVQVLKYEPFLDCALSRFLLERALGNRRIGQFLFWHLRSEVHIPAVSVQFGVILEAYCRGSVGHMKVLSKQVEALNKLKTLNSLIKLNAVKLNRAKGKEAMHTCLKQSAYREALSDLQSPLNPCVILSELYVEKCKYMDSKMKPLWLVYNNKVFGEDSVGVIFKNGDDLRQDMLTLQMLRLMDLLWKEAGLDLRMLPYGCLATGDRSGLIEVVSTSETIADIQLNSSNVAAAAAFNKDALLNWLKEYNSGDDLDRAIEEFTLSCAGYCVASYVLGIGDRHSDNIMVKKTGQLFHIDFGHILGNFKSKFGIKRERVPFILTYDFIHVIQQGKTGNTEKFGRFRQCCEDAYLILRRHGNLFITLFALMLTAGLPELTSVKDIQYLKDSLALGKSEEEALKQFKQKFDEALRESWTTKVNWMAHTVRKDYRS
Cytochrome P450 3A4, sequence (P08684 whole entry, the tested form may be a part): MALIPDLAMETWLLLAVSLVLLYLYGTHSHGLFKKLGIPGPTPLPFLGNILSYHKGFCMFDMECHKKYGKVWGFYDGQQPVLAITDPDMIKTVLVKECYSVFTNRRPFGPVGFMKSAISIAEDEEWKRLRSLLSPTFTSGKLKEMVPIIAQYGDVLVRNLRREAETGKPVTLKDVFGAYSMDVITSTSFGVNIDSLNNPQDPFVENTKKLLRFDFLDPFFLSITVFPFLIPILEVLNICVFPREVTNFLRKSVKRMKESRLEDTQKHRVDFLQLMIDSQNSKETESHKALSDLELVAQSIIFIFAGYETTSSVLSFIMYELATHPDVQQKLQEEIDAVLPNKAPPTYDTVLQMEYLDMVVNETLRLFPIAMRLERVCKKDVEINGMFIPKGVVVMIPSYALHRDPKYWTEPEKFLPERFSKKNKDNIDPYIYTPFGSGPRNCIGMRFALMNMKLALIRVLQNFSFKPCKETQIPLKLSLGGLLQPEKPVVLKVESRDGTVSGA
Phosphatidylinositol 4,5-bisphosphate 3-kinase catalytic subunit gamma isoform, sequence (P48736 whole entry, canonical isoform): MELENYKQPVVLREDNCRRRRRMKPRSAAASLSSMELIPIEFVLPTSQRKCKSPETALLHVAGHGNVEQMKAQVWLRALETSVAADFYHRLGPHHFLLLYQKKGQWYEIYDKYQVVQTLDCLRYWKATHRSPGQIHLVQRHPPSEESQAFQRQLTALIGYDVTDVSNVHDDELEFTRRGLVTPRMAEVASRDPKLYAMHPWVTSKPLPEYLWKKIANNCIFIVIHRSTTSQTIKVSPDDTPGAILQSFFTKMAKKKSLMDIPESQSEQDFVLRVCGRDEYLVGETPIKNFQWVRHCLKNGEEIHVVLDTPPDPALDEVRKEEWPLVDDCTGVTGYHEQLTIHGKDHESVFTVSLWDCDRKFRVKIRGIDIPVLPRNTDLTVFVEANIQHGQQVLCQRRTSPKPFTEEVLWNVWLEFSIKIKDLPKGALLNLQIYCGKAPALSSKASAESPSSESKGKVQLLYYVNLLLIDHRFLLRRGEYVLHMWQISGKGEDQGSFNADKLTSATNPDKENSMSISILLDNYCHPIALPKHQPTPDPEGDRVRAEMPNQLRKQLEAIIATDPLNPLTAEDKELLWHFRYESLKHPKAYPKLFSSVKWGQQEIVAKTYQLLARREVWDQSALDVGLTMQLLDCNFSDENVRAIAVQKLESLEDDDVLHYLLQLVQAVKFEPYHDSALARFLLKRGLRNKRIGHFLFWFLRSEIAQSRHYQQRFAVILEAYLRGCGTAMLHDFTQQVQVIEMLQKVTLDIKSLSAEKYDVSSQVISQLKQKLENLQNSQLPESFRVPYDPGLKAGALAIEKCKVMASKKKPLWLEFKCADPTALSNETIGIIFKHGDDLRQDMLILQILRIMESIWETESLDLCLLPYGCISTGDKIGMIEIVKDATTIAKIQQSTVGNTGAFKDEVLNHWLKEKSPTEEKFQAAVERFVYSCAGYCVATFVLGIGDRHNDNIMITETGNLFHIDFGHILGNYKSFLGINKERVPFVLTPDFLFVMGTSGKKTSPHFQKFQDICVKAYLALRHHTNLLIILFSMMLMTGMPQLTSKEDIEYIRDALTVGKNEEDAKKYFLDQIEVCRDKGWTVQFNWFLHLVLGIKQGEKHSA
Voltage-gated inwardly rectifying potassium channel KCNH2, sequence (Q12809 whole entry): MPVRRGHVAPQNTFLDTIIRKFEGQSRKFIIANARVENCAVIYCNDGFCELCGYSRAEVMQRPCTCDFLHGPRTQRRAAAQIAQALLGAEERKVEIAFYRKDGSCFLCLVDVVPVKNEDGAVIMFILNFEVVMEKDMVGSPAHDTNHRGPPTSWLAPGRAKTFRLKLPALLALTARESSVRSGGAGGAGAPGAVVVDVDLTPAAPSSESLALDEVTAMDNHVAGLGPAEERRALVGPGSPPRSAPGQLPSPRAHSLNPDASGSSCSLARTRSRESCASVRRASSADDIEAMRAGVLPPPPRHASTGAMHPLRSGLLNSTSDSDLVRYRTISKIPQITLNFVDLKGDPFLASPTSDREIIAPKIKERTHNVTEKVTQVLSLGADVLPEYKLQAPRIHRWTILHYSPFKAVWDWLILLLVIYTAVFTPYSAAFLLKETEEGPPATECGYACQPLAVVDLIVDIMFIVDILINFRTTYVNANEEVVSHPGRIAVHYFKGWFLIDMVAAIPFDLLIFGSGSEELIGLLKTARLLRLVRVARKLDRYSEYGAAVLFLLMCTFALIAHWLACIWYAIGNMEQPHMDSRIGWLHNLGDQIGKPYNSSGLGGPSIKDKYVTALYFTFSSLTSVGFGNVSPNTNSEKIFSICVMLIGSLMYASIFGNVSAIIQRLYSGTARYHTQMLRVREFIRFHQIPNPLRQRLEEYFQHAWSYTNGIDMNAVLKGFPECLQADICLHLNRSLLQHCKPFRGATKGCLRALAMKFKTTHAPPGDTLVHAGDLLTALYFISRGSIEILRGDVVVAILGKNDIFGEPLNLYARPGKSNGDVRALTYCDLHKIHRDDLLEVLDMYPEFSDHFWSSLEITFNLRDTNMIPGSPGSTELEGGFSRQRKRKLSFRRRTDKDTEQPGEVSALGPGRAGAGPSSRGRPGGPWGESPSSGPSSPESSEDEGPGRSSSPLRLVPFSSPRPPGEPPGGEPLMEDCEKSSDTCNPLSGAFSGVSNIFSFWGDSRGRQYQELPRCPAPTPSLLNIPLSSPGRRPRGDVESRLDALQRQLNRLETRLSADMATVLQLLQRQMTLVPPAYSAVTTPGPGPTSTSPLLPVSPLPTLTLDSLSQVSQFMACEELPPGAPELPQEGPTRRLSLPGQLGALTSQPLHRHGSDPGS

## Cc1nc2c(-c3nnc[nH]3)cc(-c3ccnc(C#N)c3)cc2n1-c1ccnc2c(F)ccc(F)c12
[1]
  clearance: 4.17 mL/min/kg
[2]
  IC50: > 25000 nM
[3]
  clearance: 5.67 mL/min/kg
[4]
  half-life: 4.4 h
[5]
  EC50: 24 nM
[6]
  MRT: 5.2 h
[7]
  half-life: 1.2 h
[8]
  IC50: 6610 nM
[9]
  Activity: Toxic
[10]
  Activity: Non-Toxic
[11]
  CLH at 1 µM: 3.17 mL/min/kg
[11]; 250 min, 1 µM
  CLH: 3 mL/min/kg
[12]
  bioavailability: 76%
[13]
  Activity: Toxic
CYP450
  IC50: > 25000 nM
[14]
  EC50: 31 nM
[15]
  Activity: Toxic
[16]
  fraction unbound at 24 h: 0.16
[17]
  clearance: 7.83 mL/min/kg
[18]
  Papp B→A at 10 µM: 32 ×10⁻⁶ cm/s
[19]
  EC50: 12 nM
[20]
  Vd: 2.5 L/kg
[21]
  bioavailability: 35%
[22]
  Activity: Toxic
[23]
  half-life: 5.5 h
[24]
  EC50: 15 nM
[25]
  Activity: Toxic
[26]
  MRT: 7.3 h
[27]
  EC50: 5 nM
[28]
  Activity: Toxic
[29]
  fraction unbound at 24 h: 0.14
[30]
  bioavailability: 53%
[31]
  pKa: < 1
[32]
  clearance: 32.8 mL/min/kg
[33]
  half-life: 4.1 h
Cytochrome P450 3A4
  IC50: 24000 nM
[34]
  fraction unbound at 24 h: 0.16
